Screens (PubChem BioAssay)
NPR1 activator = GC-A (human) enzyme activation; HEK293 GC-A cells, cGMP TR-FRET, EC30 ANP; 0% at EC30 ANP, 100% saturating ANP; activation, % at 10 µM; P16066; 370,000 compounds, 0.14% hits; in the data active = activation above about 40%
NPR2 activator = GC-B (human) receptor activation. P20594. HEK293-GC-B cells, CNP EC30, cGMP TR-FRET; 0% at EC30 CNP, 100% saturating CNP. activation, % at 10 µM. 370,000 compounds, 0.11% hits;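 active = activation at 10 µM reaching about 35% in either raw or pattern-adjusted values, limit read from the data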
ASAP1 GAP inh = ASAP1 ArfGAP inhibition; ASAP1-stimulated ARF1 GTP hydrolysis, GDP FP detection; inhibition, % at 16.5 µM; 360,000 compounds, 0.19% hits; Q9ULH1; AID 624377; in the data active = inhibition above about 25%;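 note: 0% = vehicle with enzyme and substrate and 100% = no enzyme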
Fh CTSL1 inh = cathepsin L1 inhibition, PFM18AAP counter-screen; recombinant F. hepatica cathepsin L1, Z-Leu-Arg-MCA fluorescence; inhibition, % at 5.96 µM; 300,000 compounds, 0.49% hits;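 active = inhibition above the mean of all tested compounds plus 3 SD, set per screening campaign, cut at about 17% in these data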;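 note: 0% = plate median of test compound wells and 100% = 1 µM Z-Phe-Ala-diazomethylketone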
HCV core dimer = blocks dimerization of HCV core protein. TR-FRET GST/Flag-core106 dimerization, 1536-well. inhibition, % at 5 µM. 300,000 compounds, 0.33% hits. AID 1899;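 active = inhibition above the mean of all tested compounds plus 3 SD, set per screening campaign, cut at about 45% in these data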
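test system = GST/Flag-tagged HCV core106 proteins | probe or stimulus = Eu donor and XL665 acceptor anti-tag antibodies | times = compound-protein-antibody incubation 4 h at 22.5 °C | signal = TR-FRET, excitation 340 nm, emission 617 and 671 nm | measure = percent inhibition of core106 dimerization signal | controls = wells lacking GST-core106 and wells with excess unlabelled core106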
ARFGAP1 inh = inhibitors of rat ARFGAP1 | Q62848 | Arfgap1-stimulated ARF1 GTP hydrolysis, GDP FP detection | inhibition, % at 16.5 µM | 360,000 compounds, 0.26% hits;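 active = inhibition above a per-plate limit, mean inhibition of low control wells plus 3 SD, cut at about 25% in these data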;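 note: 0% = DMSO wells with enzyme and 100% = wells lacking Arfgap1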
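Material: rat Arfgap1 GAP domain (His6, aa 1-136), purified enzyme. Also added: human ARF1(Δ1-17)-GTP substrate. Compound dosing: 16.5 µM single point, 1.26% DMSO. Timing: enzyme reaction 120 min at 25 °C after 20 min preincubation. Signal: GDP detection by fluorescence polarization. Read-out basis: percent inhibition of GAP-stimulated GDP formation, scaled between DMSO and no-Arfgap1 medians.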
* marks the source's active call; other numbers are inactive results; . = no result given. A selection: hits, their analogues and other compounds. The true share with any hit is near 1.2%.

SMILES | NPR1 activator | NPR2 activator | ASAP1 GAP inh | Fh CTSL1 inh | HCV core dimer | ARFGAP1 inh
COc1ccc(C2CC(c3cccs3)=NN2C(=O)CSc2nc(=O)n3ccc(C)cc3n2)cc1 (stereo not given) | 7 | 4 | 7 | 12 | 48* | 5
Cc1ccccc1N1CC(C(=O)Nc2nnc(SCC(=O)Nc3nccs3)s2)CC1=O (stereo not given) | -2 | -4 | 2 | 7 | 35 | 0
Cc1cc(NS(=O)(=O)c2ccccc2)ccc1NS(=O)(=O)c1ccccc1 | 3 | -1 | -9 | . | . | 13
CCC(CC)C1=NN2C(=N)/C(=C\c3cc(C)n(-c4cccc(C)c4)c3C)C(=O)N=C2S1 | -4 | 5 | -18 | -2 | 19 | 4
Cc1ccc(NC(=O)c2nc(S(=O)(=O)Cc3ccccc3)ncc2Cl)cc1 | 38 | 15 | -1 | 2 | 7 | -13
CCCN1/C(=C2/SC(=S)N(CC)C2=O)C=Cc2ccccc21 | 0 | 3 | -10 | 30* | -7 | 12
CCOc1ccccc1-n1nnnc1SCC(=O)NC(=O)NCc1ccco1 | -9 | -2 | 6 | 2 | 57* | -1
N/C(CCS(=O)(=O)c1ccc(Cl)cc1)=N\OC(=O)c1ccccc1Cl | -1 | 1 | 7 | 25* | 4 | -5
CCc1ccc(C2C(C#N)=C(N)SC(N)=C2C#N)s1 | . | . | . | 0 | 53* | .
Cc1ccc(OCCCn2ccnc2)cc1C | 2 | 6 | -1 | -2 | 0 | 0
O=C1C(Cl)=C(N2CCOCC2)C(=O)N1c1cccc(Cl)c1 | 0 | -3 | -3 | 57* | 1 | -2
COc1ccc(C)cc1NC(=O)CN1C(=O)c2ccccc2S1(=O)=O | -4 | 0 | -12 | 1 | 5 | -11
COc1ccc(-c2csc(-n3ncc(-c4ccccn4)c3N)n2)cc1 | 0 | 1 | 1 | -1 | 3 | -5
NC(=O)c1ccc(NC(=O)COC(=O)/C=C/c2ccc(Br)o2)cc1 | -4 | 3 | 3 | . | . | 0
CCc1nnc(NC(=O)C2Cc3ccccc3CN2S(=O)(=O)c2cccs2)s1 (stereo not given) | -2 | 0 | 1 | 9 | 59* | -2
Cc1ccc(C(C(=O)NCC2CCCO2)N(C(=O)c2snc(C(N)=O)c2N)c2ccccc2F)o1 (stereo not given) | -14 | -8 | -6 | 19* | -12 | 8
CN1CCN(C2=C(Cl)C(=O)N(c3ccc(Cl)cc3)C2=O)CC1 | . | . | . | 20* | 4 | .
CC(=O)Nc1cccc(NC(=O)CSc2ccc3nnc(CCNC(=O)c4ccccc4)n3n2)c1 | 1 | -1 | 9 | 2 | -3 | 7
Cc1ccc(/C=C/C(=O)N2CCN(S(=O)(=O)c3ccc(C)c(C)c3)CC2)o1 | -3 | -3 | -8 | 6 | 28 | 11
Cc1ccc(NC(=O)CN(C)C(=O)CSc2nncn2C)cc1 | 2 | -2 | 1 | 1 | -6 | 8
O=C(Nc1ccc2[nH]c3c(c2c1)CCCC3)c1ccco1 | -5 | 1 | 1 | 4 | 47* | -2
Cc1ccc(-n2c(C)cc(/C=N/NC(=O)Cn3c4ccccc4c(=O)c4ccccc43)c2C)cc1 | 2 | 5 | 0 | 4 | 68* | 15
O=C1Cc2cc(S(=O)(=O)N3CCCCC3)ccc2N1 | 0 | 0 | -11 | -1 | 8 | -2
O=C(/C=C/c1ccc(-c2ccccc2)o1)c1ccccc1 | -3 | 0 | -1 | 64* | 25 | 13
COc1cc(OC)c(C2CC(=O)N3CN(c4ccccc4C)CSC3=C2C#N)cc1OC (stereo not given) | -1 | 0 | 12 | 31* | 13 | 10
SMILES | NPR1 activator | NPR2 activator | ASAP1 GAP inh | Fh CTSL1 inh | HCV core dimer | ARFGAP1 inh
O=c1cc(CSc2nnnn2-c2ccccc2)nc2scc(-c3ccccc3)n12 | -6 | -1 | -5 | 2 | 60* | 3
O=C(CSc1nc2ccccc2n1CC(=O)N1CCOCC1)N1CCCC1 | 5 | -2 | 7 | 1 | -3 | 4
COc1ccc(S(=O)(=O)Nc2cccc(N(C)S(C)(=O)=O)c2)cc1Br | 34 | 37* | 9 | -1 | -3 | 4
COc1ccc(-n2c(CN3CCOCC3)nc3ccc([N+](=O)[O-])cc3c2=O)c(OC)c1 | 1 | 0 | -9 | 0 | 65* | 0
O=c1/c(=C/c2ccccn2)sc2n1CN(c1ccccc1)CN=2 | -4 | -1 | -8 | 0 | 12 | 13
COc1cccc(-n2c(SCC(N)=O)nc3c([nH]c4ccccc43)c2=O)c1 | -6 | 2 | 14 | 2 | -5 | -5
CN1CCN(c2ccc(-c3cc(NC=O)c4ncc(-c5ccc(F)c(Cl)c5)n4c3)cc2)CC1 | 3 | -3 | 1 | . | . | 8
CCN1CCCC1CNC(=O)c1ccc2c(c1)N(Cc1ccccc1F)C(=O)c1ccccc1S2(=O)=O (stereo not given) | -3 | -5 | -7 | 52* | -6 | 18
CCOC(=O)C1=C(CSc2nc3c(cc2C#N)CN(C)CC3)OC(N)=C(C#N)C1c1ccc(Cl)cc1 (stereo not given) | -5 | -1 | 0 | 9 | 57* | 0
O=C1OCCC1Sc1nnc(-c2cccc(Br)c2)o1 (stereo not given) | 60* | 37* | 4 | 0 | 1 | 11
Cc1ccc(Cn2c(=N)c(C(=O)NCC3CCCO3)cc3c(=O)n4ccccc4nc32)cc1 (stereo not given) | 34 | 27 | 10 | 1 | 6 | 6
Cc1ccc(C2CC(=O)Oc3cc(O)ccc32)cc1 (stereo not given) | 57* | 10 | 10 | 4 | -10 | 2
COc1cc(OC)c(NC(=O)c2ccc3c(SCC(=O)O)c4c(nc3c2)CCCC4)cc1Cl | -7 | -8 | 7 | 3 | 47* | 8
Cc1cc(Br)c2nc3c(c(C(=O)O)c2c1)CCCCC3 | 64* | 18 | -6 | -1 | 72* | 5
O=C(NCCN1C(=O)S/C(=C/c2ccccc2)C1=O)C1CC(=O)N(Cc2ccccc2)C1 (stereo not given) | -5 | -9 | -2 | . | . | 8
Cc1ccc(C(=O)COC(=O)c2ccc3c(c2)C(=O)N(c2cccc4ncccc24)C3=O)cc1 | -4 | 5 | -3 | 0 | 8 | -9
CCc1ccc(CN(C)C(=O)c2cc(COc3c(F)cccc3F)on2)cc1 | -3 | -2 | -11 | 1 | 4 | 2
